Test results reported in PMC7007182 (Molecular imaging and biology, 2020).
Residues, ends and D or L forms follow the SMILES beside them. *: point of attachment. NOTA(2S-Bn(4-NHCS)) = O=C(O)CN1CCN(CC(=O)O)C[C@H](Cc2ccc(NC(=S)*)cc2)N(CC(=O)O)CC1

Experiments:
[1] = MicroPET/CT imaging, GPC3-positive HepG2 tumor model; assay type: in vivo, nude mice; conditions: nude, mouse, iv, 5.55 MBq, total radioactivity
How it was run: (§1)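 Nude mice carried subcutaneous HepG2 or McA-RH7777 xenografts (n = 3 per group). Each received 5.55 MBq tracer i.v. under isoflurane. 10-min static microPET/CT scans at 30, 60 and 120 min; 3D-OSEM reconstruction, CT attenuation correction, decay-corrected. %ID/g from ROIs drawn over entire organs. Tumor/muscle, tumor/liver and tumor/kidney ratios calculated from PET data. Mean ± SD; ANOVA or t test.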

[2] = Ex vivo biodistribution, HepG2 tumor model; assay type: in vivo, mice; conditions: mouse, total radioactivity
[3] = In vitro stability in PBS; assay type: physicochemical; conditions: PBS at room temperature, 2 h incubation, HPLC analysis
How it was run: (§2)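 Radiotracer prepared by Al[18F]F chelation: peptide, AlCl3, acetic acid and acetonitrile with [18F]fluoride, heated at 100 °C for 10 min. Product purified on a C18 cartridge, eluted with ethanol/10 mM HCl, diluted in saline and sterile-filtered. Incubated 2 h in PBS (room temperature) or mouse serum (37 °C). Percent intact tracer by reverse-phase HPLC.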

[4] = test system: HepG2 cells; assay: Internalization in HepG2 cells; assay type: cell-based; conditions: HepG2 cells at 2 h
[5] = In vitro stability in mouse serum; assay type: in vitro ADME; conditions: mouse serum at 37 °C, 2 h incubation, HPLC analysis
How it was run: as §2

[6] = test system: GPC3-positive HepG2 cells; assay: Cellular uptake in GPC3-positive HepG2 cells; assay type: cell-based; conditions: 60 min incubation, peak value; n = 4/group, mean ± SD
How it was run: (§3)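 Uptake of the Al[18F]F-labelled peptide (radiochemical purity >97 % by HPLC) was measured as a time course in GPC3-positive HepG2 and GPC3-negative McA-RH7777 cells. Uptake is expressed as a percentage. n = 4 per group; mean ± SD.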

[7] = test system: GPC3-positive HepG2 cells; assay: Cell efflux in GPC3-positive HepG2 cells; assay type: cell-based; conditions: for cell-associated radioactivity at end of efflux study: end of 1 h efflux study; for cell-associated radioactivity at start of efflux study: start of 1 h efflux study
How it was run: (§4)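 Efflux of the Al[18F]F-chelated radiolabelled peptide was followed over time in GPC3-positive HepG2 and GPC3-negative McA-RH7777 hepatoma cells. Cell-associated radioactivity was tracked across the efflux period. n = 4 per group; mean ± SD.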

[8] = MicroPET/CT imaging, GPC3-negative McA-RH7777 tumor model; assay type: in vivo, nude mice; conditions: nude, mouse, iv, 5.55 MBq, total radioactivity
How it was run: as §1

[9] = test system: GPC3-negative McA-RH7777 cells; assay: Cell efflux in GPC3-negative McA-RH7777 cells; assay type: cell-based; conditions: efflux study
How it was run: as §4

[10] = test system: GPC3-negative McA-RH7777 cells; assay: Cellular uptake in GPC3-negative McA-RH7777 cells; assay type: cell-based; conditions: 60 min incubation; n = 4/group, mean ± SD
How it was run: as §3

tissue to tissue ratio at 1 h ([1]; HepG2 tumor / kidneys) | tissue to tissue ratio at 0.5 h ([1]; HepG2 tumor / liver) | tissue to tissue ratio at 1 h ([1]; HepG2 tumor / liver) | tissue to tissue ratio at 2 h ([1]; HepG2 tumor / liver) | tissue to tissue ratio at 0.5 h ([1]; HepG2 tumor / muscle) | tissue to tissue ratio at 1 h ([1]; HepG2 tumor / muscle) | tissue to tissue ratio at 2 h ([1]; HepG2 tumor / muscle) | tissue uptake at 0.5 h ([1]; HepG2 tumor) | tissue uptake at 1 h ([1]; HepG2 tumor) | tissue uptake at 2 h ([1]; HepG2 tumor) | tissue uptake at 0.5 h ([1]; kidneys) | tissue uptake at 1 h ([1]; kidneys) | tissue uptake at 0.5 h ([1]; liver) | tissue uptake at 1 h ([1]; liver) | tissue uptake at 1 h ([2]; HepG2 tumor) | tissue uptake at 1 h ([2]; liver) | intact radiotracer in PBS [3] | intact radiotracer in mouse serum [5] | SMILES | internalization [4] | cell uptake in HepG2 cells [6] | also measured
0.31 ± 0.04 | 0.43 ± 0.06 | 0.59 ± 0.14 | 0.46 ± 0.4 | 5.56 ± 1.36 | 5.13 ± 2.08 | 2.68 ± 0.29 | 2.2 ± 0.36 %ID/g | 2.13 ± 0.55 %ID/g | 0.73 ± 0.32 %ID/g | 9.83 ± 3.69 %ID/g | 7.03 ± 2.32 %ID/g | 5.1 ± 0.53 %ID/g | 3.7 ± 0.98 %ID/g | 1.13 ± 0.02 %ID/g | 2.3 ± 0.56 %ID/g | – | – | CC(C)C[C@H](NC(=O)[C@H](CCCNC(=N)N)NC(=S)Nc1ccc(C[C@H]2CN(CC(=O)O)CCN(CC(=O)O)CCN2CC(=O)O)cc1)C(=O)N[C@@H](CC(N)=O)C(=O)N[C@H](C(=O)NCC(=O)NCC(=O)N[C@H](C(=O)N[C@@H](Cc1ccc(O)cc1)C(=O)N[C@@H](Cc1ccccc1)C(=O)N[C@@H](CC(C)C)C(=O)N[C@H](C(=O)N[C@H](C(=O)N[C@@H](CCCNC(=N)N)C(=O)N[C@@H](CCC(N)=O)C(=O)O)[C@@H](C)O)[C@@H](C)O)[C@@H](C)O)C(C)C [Al[^18F]F-GP2076] ({NOTA(2S-Bn(4-NHCS))}-RLNVGGTYFLTTRQ-OH; N-terminus and C-terminus assumed) [listing 1 of 2 here] | – | – | –
– | – | – | – | – | – | – | – | – | – | – | – | – | – | – | – | > 95% | > 95% | CC(C)C[C@H](NC(=O)[C@H](CCCNC(=N)N)NC(=S)Nc1ccc(C[C@H]2CN(CC(=O)O)CCN(CC(=O)O)CCN2CC(=O)O)cc1)C(=O)N[C@@H](CC(N)=O)C(=O)N[C@H](C(=O)NCC(=O)NCC(=O)N[C@H](C(=O)N[C@@H](Cc1ccc(O)cc1)C(=O)N[C@@H](Cc1ccccc1)C(=O)N[C@@H](CC(C)C)C(=O)N[C@H](C(=O)N[C@H](C(=O)N[C@@H](CCCNC(=N)N)C(=O)N[C@@H](CCC(N)=O)C(=O)O)[C@@H](C)O)[C@@H](C)O)[C@@H](C)O)C(C)C [Al[^18F]F-GP2076] ({NOTA(2S-Bn(4-NHCS))}-RLNVGGTYFLTTRQ-OH; N-terminus and C-terminus assumed) [listing 2 of 2 here] | < 10 % of cell uptake | 1.08 ± 0.04% | cell-associated radioactivity at end of efflux study [7]: 0.21%; cell-associated radioactivity at start of efflux study [7]: 1.04%
0.09 ± 0.01 | 1.77 ± 0.2 | 2 ± 0.18 | 1.28 ± 0.25 | 9.11 ± 0.79 | 12.2 ± 0.62 | 6.2 ± 1.8 | 3.13 ± 0.31 %ID/g | 3.37 ± 0.35 %ID/g | 1.3 ± 0.17 %ID/g | 39.4 ± 0.98 %ID/g | 36.9 ± 2.05 %ID/g | 1.8 ± 0.36 %ID/g | 1.7 ± 0.26 %ID/g | 1.96 ± 0.29 %ID/g | 0.97 ± 0.07 %ID/g | – | – | CC(C)C[C@H](NC(=O)[C@H](CCCNC(=N)N)NC(=O)[C@H](CC(N)=O)NC(=O)[C@H](CC(=O)O)NC(=O)[C@H](CCCNC(=N)N)NC(=O)CNC(=O)CNC(=O)CNC(=S)Nc1ccc(C[C@H]2CN(CC(=O)O)CCN(CC(=O)O)CCN2CC(=O)O)cc1)C(=O)N[C@@H](CC(N)=O)C(=O)N[C@H](C(=O)NCC(=O)NCC(=O)N[C@H](C(=O)N[C@@H](Cc1ccc(O)cc1)C(=O)N[C@@H](Cc1ccccc1)C(=O)N[C@@H](CC(C)C)C(=O)N[C@H](C(=O)N[C@H](C(=O)N[C@@H](CCCNC(=N)N)C(=O)N[C@@H](CCC(N)=O)C(=O)O)[C@@H](C)O)[C@@H](C)O)[C@@H](C)O)C(C)C [Al[^18F]F-GP2633] ({NOTA(2S-Bn(4-NHCS))}-GGGRDNRLNVGGTYFLTTRQ-OH; N-terminus and C-terminus assumed) [listing 1 of 2 here] | – | – | tissue to tissue ratio at 0.5 h ([8]; McA-RH7777 tumor / muscle): 3.87 ± 1.97; tissue to tissue ratio at 1 h ([8]; McA-RH7777 tumor / muscle): 6.2 ± 2.67; tissue uptake at 0.5 h ([8]; McA-RH7777 tumor): 1.75 ± 0.05 %ID/g; tissue uptake at 1 h ([8]; McA-RH7777 tumor): 1.64 ± 0.03 %ID/g; tissue uptake at 2 h ([8]; McA-RH7777 tumor): 0.66 ± 0.06 %ID/g
– | – | – | – | – | – | – | – | – | – | – | – | – | – | – | – | > 98% | > 98% | CC(C)C[C@H](NC(=O)[C@H](CCCNC(=N)N)NC(=O)[C@H](CC(N)=O)NC(=O)[C@H](CC(=O)O)NC(=O)[C@H](CCCNC(=N)N)NC(=O)CNC(=O)CNC(=O)CNC(=S)Nc1ccc(C[C@H]2CN(CC(=O)O)CCN(CC(=O)O)CCN2CC(=O)O)cc1)C(=O)N[C@@H](CC(N)=O)C(=O)N[C@H](C(=O)NCC(=O)NCC(=O)N[C@H](C(=O)N[C@@H](Cc1ccc(O)cc1)C(=O)N[C@@H](Cc1ccccc1)C(=O)N[C@@H](CC(C)C)C(=O)N[C@H](C(=O)N[C@H](C(=O)N[C@@H](CCCNC(=N)N)C(=O)N[C@@H](CCC(N)=O)C(=O)O)[C@@H](C)O)[C@@H](C)O)[C@@H](C)O)C(C)C [Al[^18F]F-GP2633] ({NOTA(2S-Bn(4-NHCS))}-GGGRDNRLNVGGTYFLTTRQ-OH; N-terminus and C-terminus assumed) [listing 2 of 2 here] | < 10 % of cell uptake | 1.15 ± 0.05% | time for radioactivity to wash out to the baseline [9]: ≤ 5 min; cellular uptake in McA-RH7777 cells [10]: 0.30 ± 0.03%; cell-associated radioactivity at end of efflux study [7]: 0.27%; cell-associated radioactivity at start of efflux study [7]: 1.13%
